Screening data deposited in PubChem by several laboratories.
AHR activator: activates the human aryl hydrocarbon receptor | AHR-responsive luciferase reporter cells, luminescence | activation, % at 5 µM | actives 2.5% (n = 320,000) | AID 2796; in the data active = activation above about 47%;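 also: 0% = vehicle wells and 100% = reference agonist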
PERK inh: blocks human PERK kinase | Q9NZJ5 | actives 0.17% (n = 220,000) | CHO PERK-DD fusion, SEAP luminescence translation reporter | AID 1416 | inhibition, % at 5.6 µM;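 active = inhibition above the mean inhibition of all tested compounds plus 3 SD, set separately per screening campaign, cut at about 2.9% in these data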;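 also: PERK kinase domain activated by AP20187 dimerizer at 100 nM; 0% = DMSO with dimerizer and 100% = rapamycin at 8.4 µM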
STAT1 act: activators of IFN-gamma induced STAT1 signaling; NIH 3T3 STAT1-luciferase reporter, luminescence; 100% = IFN-gamma alone, no compound; activation (% of control), % at 5.5 µM; actives 2.6% (n = 200,000);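 active = activation above the screen-wide mean activation plus 3 SD, cut at about 130% in these data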;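 also: raw ratio to IFN-gamma control signal so 100% means no change and 0% no light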
MDM2 E3 inh: Mdm2 E3 ligase (human) inhibition; cell-based MDM2 ubiquitination luciferase reporter, 2 h; 0 = plate control, 100 = twice control, blank-subtracted; AID 1230; Q00987; signal enhancement, % at 5 µM; actives 0.11% (n = 210,000);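 active = signal enhancement of 30% or more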;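 also: luminescence tracks abundance of the self-degrading MDM2-luciferase fusion protein; higher signal means inhibition of MDM2 E3 ligase activity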
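Test system: stable mammalian line carrying autodegrading MDM2–luciferase fusion reporter; quantity: 2000 cells in each well; times: 4 h cell settling then 2 h compound exposure, 37 °C; detection: luminescence with SteadyLite reagent, 15 min at room temperature; evaluation: percent signal gain over controls, blank-subtracted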
NF-kB expr up: raises NF-kB expression in human neuronal cells | NF-kB reporter expression; active compounds read high | fold change at 12.5 µM | actives 1.6% (n = 190,000); in the data active = fold change above about 3.3
APP 5'UTR act: APP 5'UTR luciferase reporter activation | SH-SY5Y APP 5'UTR luciferase reporter, luminescence; zero percent = DMSO vehicle wells | activation, % at 2 µM | actives 1% (n = 190,000) | AID 1276;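 active = activation above a set limit, based on mean plus 3 SD of controls, cut at about 140% in these data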
* marks the source's active call; other numbers are inactive results; / = not tested or not shown. Compounds with a hit are over-represented: about 4.5% of the library has one in this group of screens.

SMILES | AHR activator | PERK inh | STAT1 act | MDM2 E3 inh | NF-kB expr up | APP 5'UTR act
Nc1c(C(=O)N2CCCC2)sc2nc3c(cc12)CCCCCC3 | 30 | 0 | 147* | -15 | 1.8 | 132
CCN(CC)c1ccc(/C=C(\C#N)c2nc(-c3cccs3)c(NC(C)=O)s2)cc1 | / | 0 | 108 | 2 | 1.1 | 25
CC1CCCCC1NC(=O)Cc1ccc(S(=O)(=O)N2CCOCC2)s1 (stereo not drawn) | 1 | / | / | / | / | /
Cc1cccc(Cl)c1OCCCCn1ccnc1 | 57* | 1 | 100 | -1 | 0.81 | -21
C=C1C(=O)[C@@]23[C@H](O)C[C@@H]4C(C)(C)CC[C@H](O)[C@@]4(C)[C@@H]2CC[C@@H]1[C@H]3O | -7 | 0 | 70 | / | 1.2 | -84
COc1ccc2cc(/C=N/NC(=O)c3ccc(CN(c4cccc(Cl)c4Cl)S(C)(=O)=O)cc3)c(Cl)nc2c1 | 19 | 0 | 91 | -7 | 1 | 13
CCOC(=O)c1sc2nc(CC(=O)OC)nc(NCc3ccco3)c2c1C | / | 0 | 98 | -14 | 0.88 | -5
CCN(CC)c1ccc(S(=O)(=O)N2CCOCC2)cc1NC(=O)CSc1nnc(N)s1 | 6 | / | / | / | / | /
CN1C(=C2C(=O)OC(C)(C)OC2=O)Sc2ccccc21 | 1 | 1 | 130* | -18 | 1.6 | 30
CCCC(=O)NC(c1ccc(OC)cc1)c1ccc2cccnc2c1O (stereo not drawn) | 5 | -1 | 95 | 7 | 1.8 | -82
CCOC(=O)CSc1nc2cc(OCC)ccc2cc1C#N | 22 | -1 | 124 | -7 | 2.2 | 168*
O=C(c1ccc(Br)cc1)c1coc2ccc(O)cc12 | -4 | / | / | / | / | /
CCOC(=O)C1CCN(C(=O)CN(C)S(=O)(=O)c2ccc3c(c2)c(=O)n(C)c(=O)n3C)CC1 | -2 | / | / | / | / | /
CCCCCCc1ccc(-c2ncc(N)cn2)cc1 | 7 | 1 | 139* | -7 | 4.4* | 70
O=C(CSCc1cccc(Br)c1)N=Nc1c(O)[nH]c2ccccc12 | 29 | 1 | 104 | 0 | 1.2 | -8
COc1ccccc1CCn1c(N)cc(=O)[nH]c1=O | 53* | / | / | / | / | /
COc1cc(/C=C/C(=O)N2CCCc3ccccc32)cc(OC)c1OC | 55* | -1 | 102 | -3 | 0.38 | -9
O=C(NNC(=O)C1CCCN(S(=O)(=O)c2ccc3ccccc3c2)C1)C1CC1 (stereo not drawn) | / | 4.3* | 89 | -11 | 1.1 | -13
COc1ccc(-c2nc3ccc(C)cn3c2NCc2ccc3c(c2)OCO3)cc1 | 69* | 0 | 115 | 5 | 1 | 34
Cc1noc(C)c1NC(=O)Nc1cccc2c1O[C@H](CN(C)C(=O)Nc1ccc(C(F)(F)F)cc1)[C@@H](C)CN([C@H](C)CO)C2=O | 1 | / | / | / | / | /
CN(c1ccccc1)S(=O)(=O)c1cccc(NC(=O)c2nn(C)c(=O)c3ccccc23)c1 | 2 | / | / | / | / | /
CCn1c2ccccc2c2cc(NC(=O)c3ccc(Br)o3)ccc21 | 63* | 0 | 94 | -11 | 0.98 | /
O=C(Nc1nc2c(s1)CCCC2)C1COc2ccccc2O1 (stereo not drawn) | 7 | -1 | 82 | -51 | 1.9 | 147*
CSCCC(NS(=O)(=O)c1ccc(C)cc1C)C(=O)Nc1cccnc1 (stereo not drawn) | -1 | / | / | / | / | /
Nc1nc(Cl)nc2ccc(Br)cc12 | 59* | 1 | 121 | -22 | 0.47 | 32
SMILES | AHR activator | PERK inh | STAT1 act | MDM2 E3 inh | NF-kB expr up | APP 5'UTR act
COc1cccc2cc(NC(=O)C3CCCCC3)c(=O)oc12 | -3 | 1 | 131* | -9 | 2.6 | 13
CCC(=O)Nc1cccc(-c2cnc3ccccc3n2)c1 | 2 | -2 | 129* | -16 | 1.5 | 52
CC(=O)Nc1cccc(NC(=O)c2oc3ccccc3c2C)c1 | 113* | 0 | 142* | -13 | 2.3 | 68
O=C(CCNC(=O)C1CCN(S(=O)(=O)c2ccc(F)cc2)CC1)NCc1ccccc1 | -1 | / | / | / | / | /
Cc1ccc(S(=O)(=O)Nc2c(O)ccc3ccccc23)cc1 | 54* | / | / | / | / | /
Fc1ccc(N/N=C/c2ccncc2)c(F)c1 | 31 | -1 | 129* | -5 | 1.7 | 25
COC(=O)CCCn1c(C)cc(C(=O)CCl)c1C | 1 | 0 | 86 | -14 | 3.6* | -15
CC1CCCC(C)N1/N=C/c1ccc(N(C)C)cc1 (stereo not drawn) | 9 | 0 | 110 | -1 | 1.5 | -15
